Legend:
Format in all cases: functional
T47D = assay: Anticancer activity against human T47D cells assessed as cell growth promotion at 10^-5 M after 48 hrs by SRB assay relative to control
[1] = Anticancer activity against human […] cells assessed as cell growth promotion at 10^-5 M after 48 hrs by SRB assay relative to control
CAKI-1 = assay: Anticancer activity against human Caki1 cells assessed as cell growth promotion at 10^-5 M after 48 hrs by SRB assay relative to control
IGROV-1 = assay: Anticancer activity against human IGROV1 cells assessed as cell growth promotion at 10^-5 M after 48 hrs by SRB assay relative to control
SF-268 = assay: Anticancer activity against human SF268 cells assessed as cell growth promotion at 10^-5 M after 48 hrs by SRB assay relative to control
786-0 = assay: Anticancer activity against human 786-0 cells assessed as cell growth promotion at 10^-5 M after 48 hrs by SRB assay relative to control
UACC-62 = assay: Anticancer activity against human UACC62 cells assessed as cell growth promotion at 10^-5 M after 48 hrs by SRB assay relative to control
U-251 = assay: Anticancer activity against human U251 cells assessed as cell growth promotion at 10^-5 M after 48 hrs by SRB assay relative to control
RXF 393 = assay: Anticancer activity against human RXF393 cells assessed as cell growth promotion at 10^-5 M after 48 hrs by SRB assay relative to control
NCI/ADR-RES = assay: Anticancer activity against human NCI/ADR-RES cells assessed as cell growth promotion at 10^-5 M after 48 hrs by SRB assay relative to control
SK-MEL-28 = assay: Anticancer activity against human SK-MEL-28 cells assessed as cell growth promotion at 10^-5 M after 48 hrs by SRB assay relative to control
HCC 2998 = assay: Anticancer activity against human HCC2998 cells assessed as cell growth promotion at 10^-5 M after 48 hrs by SRB assay relative to control
EKVX = assay: Anticancer activity against human EKVX cells assessed as cell growth promotion at 10^-5 M after 48 hrs by SRB assay relative to control
TK-10 = assay: Anticancer activity against human TK10 cells assessed as cell growth promotion at 10^-5 M after 48 hrs by SRB assay relative to control
HCT-15 = assay: Anticancer activity against human HCT15 cells assessed as cell growth promotion at 10^-5 M after 48 hrs by SRB assay relative to control
KM12 = assay: Anticancer activity against human KM12 cells assessed as cell growth promotion at 10^-5 M after 48 hrs by SRB assay relative to control
OVCAR-3 = assay: Anticancer activity against human OVCAR3 cells assessed as cell growth promotion at 10^-5 M after 48 hrs by SRB assay relative to control
HT-29 = assay: Anticancer activity against human HT-29 cells assessed as cell growth promotion at 10^-5 M after 48 hrs by SRB assay relative to control
COLO 205 = assay: Anticancer activity against human COLO205 cells assessed as cell growth promotion at 10^-5 M after 48 hrs by SRB assay relative to control
MOLT-4 = assay: Anticancer activity against human MOLT4 cells assessed as cell growth promotion at 10^-5 M after 48 hrs by SRB assay relative to control
SK-MEL-5 = assay: Anticancer activity against human SK-MEL-5 cells assessed as cell growth promotion at 10^-5 M after 48 hrs by SRB assay relative to control
NCI-H23 = assay: Anticancer activity against human NCI-H23 cells assessed as cell growth promotion at 10^-5 M after 48 hrs by SRB assay relative to control
ACHN = assay: Anticancer activity against human ACHN cells assessed as cell growth promotion at 10^-5 M after 48 hrs by SRB assay relative to control
PC-3 = assay: Anticancer activity against human PC3 cells assessed as cell growth promotion at 10^-5 M after 48 hrs by SRB assay relative to control
DU-145 = assay: Anticancer activity against human DU145 cells assessed as cell growth promotion at 10^-5 M after 48 hrs by SRB assay relative to control
OVCAR-5 = assay: Anticancer activity against human OVCAR5 cells assessed as cell growth promotion at 10^-5 M after 48 hrs by SRB assay relative to control
UACC-257 = assay: Anticancer activity against human UACC257 cells assessed as cell growth promotion at 10^-5 M after 48 hrs by SRB assay relative to control
[2] = Anticancer activity against human Hs 578T cells assessed as cell growth promotion at 10^-5 M after 48 hrs by SRB assay relative to control
SF-295 = assay: Anticancer activity against human SF295 cells assessed as cell growth promotion at 10^-5 M after 48 hrs by SRB assay relative to control
SR = assay: Anticancer activity against human SR cells assessed as cell growth promotion at 10^-5 M after 48 hrs by SRB assay relative to control
A498 = assay: Anticancer activity against human A498 cells assessed as cell growth promotion at 10^-5 M after 48 hrs by SRB assay relative to control
MDA-MB-435 = assay: Anticancer activity against human MDA-MB-435 cells assessed as cell growth promotion at 10^-5 M after 48 hrs by SRB assay relative to control
SK-OV-3 = assay: Anticancer activity against human SKOV3 cells assessed as cell growth promotion at 10^-5 M after 48 hrs by SRB assay relative to control
LOX IMVI = assay: Anticancer activity against human LOXIMVI cells assessed as cell growth promotion at 10^-5 M after 48 hrs by SRB assay relative to control
HL-60(TB) = assay: Anticancer activity against human HL-60(TB) cells assessed as cell growth promotion at 10^-5 M after 48 hrs by SRB assay relative to control
Outline: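 NCI-60 single-dose screen: compound at 10^-5 M, 48 h at 37 °C, 5% CO2; cells grown in RPMI 1640 with 5% FBS and 2 mM L-glutamine, pre-incubated 24 h before dosing. Adherent cells fixed with cold TCA; endpoint is sulforhodamine B protein staining. Percent growth of treated cells is reported relative to untreated control.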

SF-539 = assay: Anticancer activity against human SF539 cells assessed as cell growth promotion at 10^-5 M after 48 hrs by SRB assay relative to control
SW-620 = assay: Anticancer activity against human SW620 cells assessed as cell growth promotion at 10^-5 M after 48 hrs by SRB assay relative to control
MCF7 = assay: Anticancer activity against human MCF7 cells assessed as cell growth promotion at 10^-5 M after 48 hrs by SRB assay relative to control
SN12C = assay: Anticancer activity against human SN12C cells assessed as cell growth promotion at 10^-5 M after 48 hrs by SRB assay relative to control

SMILES	Activity (T47D)	Activity [1]	Activity (CAKI-1)	Activity (IGROV-1)	Activity (SF-268)	Activity (786-0)	Activity (UACC-62)	Activity (U-251)	Activity (RXF 393)	Activity (NCI/ADR-RES)	Activity (SK-MEL-28)	Activity (HCC 2998)	Activity (EKVX)	Activity (TK-10)	Activity (HCT-15)	Activity (KM12)	Activity (OVCAR-3)	Activity (HT-29)	Activity (COLO 205)	Activity (MOLT-4)	further results
O=C(Nc1ccccc1C(=O)Nc1ccc(/C=C/c2ccc(Cl)cc2)cc1)c1ccco1	106%	120%	89.89%	117%	107%	103%	101%	107%	117%	104%	111%	96.83%	80.41%	127%	109%	110%	109%	103%	128%	100%	Activity (SK-MEL-5): 105%; Activity (NCI-H23): 95.98%; Activity (ACHN): 100%; Activity (PC-3): 115%; Activity (DU-145): 112%; Activity (OVCAR-5): 108%; Activity (UACC-257): 112%; Activity [2]: 113%; Activity (SF-295): 122%; Activity (SR): 109%; Activity (A498): 69.42%; Activity (MDA-MB-435): 101%; Activity (SK-OV-3): 116%; Activity (LOX IMVI): 94.63%; Activity (HL-60(TB)): 96.67%; Activity (SF-539): 97.41%; Activity (SW-620): 106%; Activity (MCF7): 98.82%; Activity (SN12C): 103%
O=c1c2ccccc2nc(-c2ccco2)n1/N=C/c1ccccc1Cl	62.59%	92.65%	62.86%	71.23%	72.86%	26.39%	62.82%	37.22%	82.73%	12.24%	38.98%	34.89%	64.12%	73.98%	62.36%	26.67%	27.98%	52.78%	32.76%	99.12%	Activity (SK-MEL-5): 48.82%; Activity (NCI-H23): 64.87%; Activity (ACHN): 23.89%; Activity (PC-3): 78.23%; Activity (DU-145): 56.23%; Activity (OVCAR-5): 37.89%; Activity (UACC-257): 82.72%; Activity [2]: 83.85%; Activity (SF-295): 52.12%; Activity (SR): 94.12%; Activity (A498): 36.82%; Activity (MDA-MB-435): 90.21%; Activity (SK-OV-3): 25.85%; Activity (LOX IMVI): 34.24%; Activity (HL-60(TB)): 89.12%; Activity (SF-539): 24.89%; Activity (SW-620): 34.38%; Activity (MCF7): 63.86%; Activity (SN12C): 36.81%

— ChEMBL document CHEMBL1781959, “Synthesis and in vitro antitumor activity of substituted quinazoline and quinoxaline derivatives: search for anticancer agent” (Eur J Med Chem, 2011)
